Reference: ChEMBL document CHEMBL2396581, “20(S)-Protopanaxadiol (PPD) analogues chemosensitize multidrug-resistant cancer cells to clinical anticancer drugs” (Bioorg Med Chem, 2013)
Values belong to the compound of their own block, whether it stands above or below them.

What was measured:
Format in all cases: cell-based
[1] = target: T1, ATP-dependent translocase ABCB1 (Homo sapiens, UniProt P08183); experiment: Inhibition of p-gp in human KB/VCR cells assessed as potentiation of 1 uM docetaxel-induced cytotoxicity at 5 uM after 72 hrs by MTT assay
T1 sequence (P08183 whole entry): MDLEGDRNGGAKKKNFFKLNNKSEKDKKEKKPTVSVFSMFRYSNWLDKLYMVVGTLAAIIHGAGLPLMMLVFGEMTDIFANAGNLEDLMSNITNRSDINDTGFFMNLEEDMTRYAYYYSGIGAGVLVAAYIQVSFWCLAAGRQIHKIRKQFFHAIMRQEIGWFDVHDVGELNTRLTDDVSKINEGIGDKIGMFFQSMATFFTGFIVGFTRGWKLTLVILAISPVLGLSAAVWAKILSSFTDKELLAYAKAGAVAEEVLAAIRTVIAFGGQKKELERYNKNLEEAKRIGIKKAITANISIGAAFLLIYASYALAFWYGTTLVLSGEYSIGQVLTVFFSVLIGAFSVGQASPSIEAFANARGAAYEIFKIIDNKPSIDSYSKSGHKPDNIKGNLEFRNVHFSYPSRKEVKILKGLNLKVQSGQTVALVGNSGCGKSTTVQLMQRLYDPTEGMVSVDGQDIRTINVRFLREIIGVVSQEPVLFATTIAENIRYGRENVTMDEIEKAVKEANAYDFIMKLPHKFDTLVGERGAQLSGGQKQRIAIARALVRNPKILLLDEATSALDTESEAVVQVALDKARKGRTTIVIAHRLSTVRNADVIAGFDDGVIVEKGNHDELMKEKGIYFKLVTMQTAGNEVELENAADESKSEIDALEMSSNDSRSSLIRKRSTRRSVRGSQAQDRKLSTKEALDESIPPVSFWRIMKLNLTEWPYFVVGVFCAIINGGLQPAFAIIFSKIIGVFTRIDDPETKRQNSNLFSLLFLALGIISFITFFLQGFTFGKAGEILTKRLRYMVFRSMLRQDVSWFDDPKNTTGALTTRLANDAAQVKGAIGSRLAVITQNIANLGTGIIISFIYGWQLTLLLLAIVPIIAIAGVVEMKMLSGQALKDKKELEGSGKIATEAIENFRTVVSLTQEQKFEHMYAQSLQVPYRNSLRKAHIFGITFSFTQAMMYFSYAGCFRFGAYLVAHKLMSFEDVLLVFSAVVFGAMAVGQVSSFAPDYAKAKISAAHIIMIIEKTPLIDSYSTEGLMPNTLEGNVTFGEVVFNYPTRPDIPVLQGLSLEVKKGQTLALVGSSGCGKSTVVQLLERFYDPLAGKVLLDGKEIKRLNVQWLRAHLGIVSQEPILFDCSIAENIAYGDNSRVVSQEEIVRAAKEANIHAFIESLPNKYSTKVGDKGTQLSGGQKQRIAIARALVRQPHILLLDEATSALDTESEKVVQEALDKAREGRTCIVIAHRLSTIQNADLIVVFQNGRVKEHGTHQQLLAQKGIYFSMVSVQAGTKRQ
In short: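 KBvcr cells seeded at 5 × 10^3 per well were cotreated with 5 μM compound and 1 μM docetaxel for 72 h. Survival (%) was read by MTT and compared with wells without docetaxel.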

[2] = target: T1, ATP-dependent translocase ABCB1; experiment: Inhibition of p-gp in human KB/VCR cells assessed as intracellular accumulation of adriamycin at 5 uM after 3 hrs by fluorescence assay relative to control
In short: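 KBvcr cells plated at 1 × 10^5 per well were given ADM (final 10 μM) with 5 μM compound for 3 h. After ice-cold PBS wash and lysis in 1% SDS, intrinsic ADM fluorescence (ex 485/em 590 nm) was read. Results are expressed as a ratio to the ADM-only control, mean ± SD, n = 3.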

[3] = Cytotoxicity against human KB/VCR cells assessed as cell viability at 5 uM after 72 hrs by MTT assay
In short: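 KB/VCR cells in DMEM with 10% FBS and penicillin/streptomycin, 37 °C, 5% CO2. Cells were allowed to attach for 12 h, then exposed to compound for 72 h. MTT was added for 4 h and formazan read at 490 nm.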

[4] = target: T1, ATP-dependent translocase ABCB1; experiment: Inhibition of p-gp in human KB/VCR cells assessed as potentiation of vincristine-induced cytotoxicity at 5 uM after 72 hrs by MTT assay
[5] = target: T1, ATP-dependent translocase ABCB1; experiment: Inhibition of p-gp in human KB/VCR cells assessed as potentiation of adriamycin-induced cytotoxicity at 5 uM after 72 hrs by MTT assay
[6] = target: T1, ATP-dependent translocase ABCB1; experiment: Inhibition of p-gp in human KB/VCR cells assessed as potentiation of 1 uM docetaxel-induced cytotoxicity at 5 uM after 72 hrs by MTT assay relative to verapamil
[7] = target: T1, ATP-dependent translocase ABCB1; experiment: Inhibition of p-gp in human KB/VCR cells assessed as potentiation of 100 nM docetaxel-induced cytotoxicity after 72 hrs by MTT assay
In short: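 KBvcr cells cultured 72 h with fixed 100 nM docetaxel and graded modulator concentrations. Viability read by MTT, formazan at 490 nm. EC50 calculated from dose–response. Mean SD of three independent experiments.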

[8] = target: T1, ATP-dependent translocase ABCB1; experiment: Inhibition of p-gp in human KB/VCR cells assessed as intracellular accumulation of rhodamine123 after 2 hrs by microplate fluorometric analysis
In short: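 KBvcr cells plated at 1 × 10^5 per well and incubated 2 h at 37 °C in CO2 incubator with 10 μM Rhodamine123, with or without test compounds. Cells washed with ice-cold PBS, then lysed in 1% SDS/PBS. Fluorescence read at ex 494/em 517 nm. Accumulation ratio taken relative to untreated cells. Mean SD of three independent experiments.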

[9] = target: T1, ATP-dependent translocase ABCB1; experiment: Inhibition of p-gp in human KB/VCR cells assessed as potentiation of adriamycin-induced cytotoxicity at 5 uM after 72 hrs by MTT assay relative to verapamil
[10] = target: T1, ATP-dependent translocase ABCB1; experiment: Inhibition of p-gp in human KB/VCR cells assessed as potentiation of vincristine-induced cytotoxicity at 5 uM after 72 hrs by MTT assay relative to verapamil
[11] = target: T1, ATP-dependent translocase ABCB1; experiment: Inhibition of p-gp in human KB/VCR cells assessed as intracellular accumulation of rhodamine123 at 2 uM after 2 hrs by microplate fluorometric analysis
In short: (§1)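 KBvcr cells plated at 1 × 10^5 per well were pretreated with graded compound concentrations, then given Rhodamine123 10 μM for 2 h at 37 °C. Cells were washed with ice-cold PBS and lysed in 1% SDS. Fluorescence (ex 494/em 517 nm) was read on a microplate fluorometer and compared with untreated cells. Three independent experiments.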

[12] = target: T1, ATP-dependent translocase ABCB1; experiment: Inhibition of p-gp in human KB/VCR cells assessed as intracellular accumulation of rhodamine123 at 3 uM after 2 hrs by microplate fluorometric analysis; in short: as §1
[13] = target: T1, ATP-dependent translocase ABCB1; experiment: Inhibition of p-gp in human KB/VCR cells assessed as intracellular accumulation of rhodamine123 at 0.5 uM after 2 hrs by microplate fluorometric analysis; in short: as §1
[14] = target: T1, ATP-dependent translocase ABCB1; experiment: Inhibition of p-gp in human KB/VCR cells assessed as intracellular accumulation of rhodamine123 at 1 uM after 2 hrs by microplate fluorometric analysis; in short: as §1

Structure (SMILES): CC1(C)[C@@H](O)CC[C@]2(C)[C@H]3C[C@@H](O)[C@@H]4[C@@H]([C@@](C)(O)CCCNCCc5ccc6c(c5)OCO6)CC[C@@]4(C)[C@]3(C)CC[C@@H]12
inhibition (INH) [1]: Active

fold change (FC) [2]: 1.3
Structure (SMILES): CC1(C)[C@@H](O)CC[C@]2(C)[C@H]3C[C@@H](O)[C@@H]4[C@@H]([C@@](C)(O)CCCNCCCc5ccccc5)CC[C@@]4(C)[C@]3(C)CC[C@@H]12
inhibition (INH) [1]: Active
Activity [3]: Toxic

Structure (SMILES): CC1(C)[C@@H](O)CC[C@]2(C)[C@H]3C[C@@H](O)[C@@H]4[C@@H]([C@@](C)(O)CCCNCc5ccccn5)CC[C@@]4(C)[C@]3(C)CC[C@@H]12
inhibition (INH) [1]: Active

fold change (FC) [2]: 1.3
Structure (SMILES): CC1(C)[C@@H](O)CC[C@]2(C)[C@H]3C[C@@H](O)[C@@H]4[C@@H]([C@@](C)(O)CCCNCc5cccnc5)CC[C@@]4(C)[C@]3(C)CC[C@@H]12
inhibition (INH) [4]: Active
inhibition (INH) [1]: Active
inhibition (INH) [5]: Active

Structure (SMILES): CC1(C)[C@@H](O)CC[C@]2(C)[C@H]3C[C@@H](O)[C@@H]4[C@@H]([C@@](C)(O)CCCNCc5ccncc5)CC[C@@]4(C)[C@]3(C)CC[C@@H]12
inhibition (INH) [1]: Active

Structure (SMILES): COc1ccc(NCCC[C@](C)(O)[C@H]2CC[C@]3(C)[C@@H]2[C@H](O)C[C@@H]2[C@@]4(C)CC[C@H](O)C(C)(C)[C@@H]4CC[C@]23C)cc1
inhibition (INH) [1]: Not Active

Structure (SMILES): CC1(C)[C@@H](O)CC[C@]2(C)[C@H]3C[C@@H](O)[C@@H]4[C@@H]([C@@](C)(O)CCCNCc5ccccc5)CC[C@@]4(C)[C@]3(C)CC[C@@H]12
fold change (FC) [6]: 1.5
inhibition (INH) [7]: Dose-dependent effect
fold change (FC) [2]: 1.3
inhibition (INH) [1]: Active
inhibition (INH) [8]: Dose-dependent effect
fold change (FC) [9]: 1.3
fold change (FC) [10]: 1.3
RFU [11]: 57000
RFU [12]: 95300
RFU [13]: 39800

Structure (SMILES): C[C@H](NCCC[C@](C)(O)[C@H]1CC[C@]2(C)[C@@H]1[C@H](O)C[C@@H]1[C@@]3(C)CC[C@H](O)C(C)(C)[C@@H]3CC[C@]12C)c1ccccc1
inhibition (INH) [1]: Active
Activity [3]: Toxic

Structure (SMILES): COc1ccc(CNCCC[C@](C)(O)[C@H]2CC[C@]3(C)[C@@H]2[C@H](O)C[C@@H]2[C@@]4(C)CC[C@H](O)C(C)(C)[C@@H]4CC[C@]23C)cc1
inhibition (INH) [1]: Active

Structure (SMILES): CC1(C)[C@@H](O)CC[C@]2(C)[C@H]3C[C@@H](O)[C@@H]4[C@@H]([C@@](C)(O)CCCNCc5ccc(F)cc5)CC[C@@]4(C)[C@]3(C)CC[C@@H]12
inhibition (INH) [1]: Active
Activity [3]: Toxic

Structure (SMILES): CC1(C)[C@@H](O)CC[C@]2(C)[C@H]3C[C@@H](O)[C@@H]4[C@@H]([C@@](C)(O)CCCNCc5ccc(Cl)cc5)CC[C@@]4(C)[C@]3(C)CC[C@@H]12
inhibition (INH) [1]: Active
Activity [3]: Toxic

Structure (SMILES): COc1ccc(CNCCC[C@](C)(O)[C@H]2CC[C@]3(C)[C@@H]2[C@H](O)C[C@@H]2[C@@]4(C)CC[C@H](O)C(C)(C)[C@@H]4CC[C@]23C)cc1OC
inhibition (INH) [1]: Active

fold change (FC) [2]: 1.3
inhibition (INH) [8]: Dose-dependent effect
RFU [14]: 48700
RFU [11]: 63700
RFU [12]: 105300
RFU [13]: 43200
Structure (SMILES): CC1(C)[C@@H](O)CC[C@]2(C)[C@H]3C[C@@H](O)[C@@H]4[C@@H]([C@@](C)(O)CCCNCCc5ccccc5)CC[C@@]4(C)[C@]3(C)CC[C@@H]12
fold change (FC) [6]: 2.6
inhibition (INH) [7]: Dose-dependent effect
inhibition (INH) [1]: Active
fold change (FC) [9]: 1.4
fold change (FC) [10]: 1.8

fold change (FC) [2]: 1.3
Structure (SMILES): CC1(C)[C@@H](O)CC[C@]2(C)[C@H]3C[C@@H](O)[C@@H]4[C@@H]([C@@](C)(O)CCCNCCc5ccc(Cl)cc5)CC[C@@]4(C)[C@]3(C)CC[C@@H]12
inhibition (INH) [1]: Active
Activity [3]: Toxic

fold change (FC) [2]: 1.3
Structure (SMILES): CC1(C)[C@@H](O)CC[C@]2(C)[C@H]3C[C@@H](O)[C@@H]4[C@@H]([C@@](C)(O)CCCNCCc5ccc([N+](=O)[O-])cc5)CC[C@@]4(C)[C@]3(C)CC[C@@H]12
inhibition (INH) [1]: Active
Activity [3]: Toxic

fold change (FC) [2]: 1.3
Structure (SMILES): COc1ccc(CCNCCC[C@](C)(O)[C@H]2CC[C@]3(C)[C@@H]2[C@H](O)C[C@@H]2[C@@]4(C)CC[C@H](O)C(C)(C)[C@@H]4CC[C@]23C)cc1OC
inhibition (INH) [4]: Active
inhibition (INH) [1]: Active
inhibition (INH) [5]: Active

Structure (SMILES): CNCCC[C@](C)(O)[C@H]1CC[C@]2(C)[C@@H]1[C@H](O)C[C@@H]1[C@@]3(C)CC[C@H](O)C(C)(C)[C@@H]3CC[C@]12C
inhibition (INH) [1]: Not Active

Structure (SMILES): CCNCCC[C@](C)(O)[C@H]1CC[C@]2(C)[C@@H]1[C@H](O)C[C@@H]1[C@@]3(C)CC[C@H](O)C(C)(C)[C@@H]3CC[C@]12C
inhibition (INH) [1]: Not Active

Structure (SMILES): CCCNCCC[C@](C)(O)[C@H]1CC[C@]2(C)[C@@H]1[C@H](O)C[C@@H]1[C@@]3(C)CC[C@H](O)C(C)(C)[C@@H]3CC[C@]12C
inhibition (INH) [1]: Not Active

Structure (SMILES): CC(C)NCCC[C@](C)(O)[C@H]1CC[C@]2(C)[C@@H]1[C@H](O)C[C@@H]1[C@@]3(C)CC[C@H](O)C(C)(C)[C@@H]3CC[C@]12C
inhibition (INH) [1]: Not Active

Structure (SMILES): CC(C)(C)NCCC[C@](C)(O)[C@H]1CC[C@]2(C)[C@@H]1[C@H](O)C[C@@H]1[C@@]3(C)CC[C@H](O)C(C)(C)[C@@H]3CC[C@]12C
inhibition (INH) [1]: Not Active

Structure (SMILES): CC1(C)[C@@H](O)CC[C@]2(C)[C@H]3C[C@@H](O)[C@@H]4[C@@H]([C@@](C)(O)CCCNC5CC5)CC[C@@]4(C)[C@]3(C)CC[C@@H]12
inhibition (INH) [1]: Not Active

Structure (SMILES): CC1(C)[C@@H](O)CC[C@]2(C)[C@H]3C[C@@H](O)[C@@H]4[C@@H]([C@@](C)(O)CCCNCCCn5ccnc5)CC[C@@]4(C)[C@]3(C)CC[C@@H]12
inhibition (INH) [1]: Not Active

Structure (SMILES): CC1(C)[C@@H](O)CC[C@]2(C)[C@H]3C[C@@H](O)[C@@H]4[C@@H]([C@@](C)(O)CCCNCCN5CCNCC5)CC[C@@]4(C)[C@]3(C)CC[C@@H]12
inhibition (INH) [1]: Not Active

Structure (SMILES): CC1(C)[C@@H](O)CC[C@]2(C)[C@H]3C[C@@H](O)[C@@H]4[C@@H]([C@@](C)(O)CCCNCCCO)CC[C@@]4(C)[C@]3(C)CC[C@@H]12
inhibition (INH) [1]: Not Active

Structure (SMILES): CC(C)=CCC[C@](C)(O)[C@H]1CC[C@]2(C)[C@@H]1[C@H](O)C[C@@H]1[C@@]3(C)CC[C@H](O)C(C)(C)[C@@H]3CC[C@]12C
inhibition (INH) [1]: Not Active
Activity [3]: Non-toxic

RFU [14]: 46100
RFU [11]: 53000
RFU [12]: 98700
RFU [13]: 35900
Structure (SMILES): COc1ccc(CCN(C)CCC[C@@](C#N)(c2ccc(OC)c(OC)c2)C(C)C)cc1OC
